Measurements as given in article PMC6594083 (Diabetes, Obesity & Metabolism, 2019).
“And” between values parts separate entries of the source, which are not always exact repeats. Identical values can stand only once. Like-named read-outs stand apart in the source and are kept apart here.

What was measured:
Assay type in all cases: in vivo, human (Japanese patients)
[1] = system: Japanese patients with type 1 diabetes mellitus; details: Day 15; for Glycoalbumin, AMD (95% CI): adjusted mean difference to placebo; for Body weight, mean change from baseline / Glycoalbumin, mean change from baseline: mean ± SD
Procedure, shortened: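 Glycoalbumin and body weight were taken as change from baseline to day 15. Differences from placebo came from an analysis of covariance with baseline as covariate, with 95% CI. Analysed in patients with day-14 pharmacodynamic data.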

[2] = system: Japanese patients with type 1 diabetes mellitus; test: Safety: serum ketone levels; details: for Blood ketone body in patient with AE blood ketone body increased: person; for Mean (SD) change in total serum ketones: baseline until end of treatment
Procedure, shortened: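 Total serum ketones, acetoacetic acid and 3-hydroxybutyric acid were measured at screening, predose on treatment days 1 (baseline), 2, 3, 14 and 15, and in the post-treatment period. Ketone increases were reported as adverse events.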

[3] = system: Japanese patients with type 1 diabetes mellitus; test: Safety: treatment-emergent adverse events incl. hypoglycaemia
Procedure, shortened: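 Self-monitored blood glucose was checked four times daily, before each meal and at bedtime. A value ≤70 mg/dL (≤3.89 mmol/L) was recorded as a hypoglycaemia adverse event. Adverse events were coded by MedDRA version 18.0 in all dosed patients.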

[4] = system: Japanese patients with type 1 diabetes mellitus; test: Concomitant insulin daily dose; details: day 14
Procedure, shortened: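 Japanese type 1 diabetes patients on insulin; randomized, double-blind, placebo-controlled. Insulin was adjusted by usual clinical practice on physician instruction, with a cut considered if self-monitored glucose fell below 80 mg/dL. Basal, bolus and total daily units recorded; change from baseline to day 14.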

[5] = Pharmacokinetics of ipragliflozin; details: human, plasma, oral, AUC24h, day 14, mean ± SD
Procedure, shortened: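 Patients were hospitalized days −2 to 3 and days 13 to 15. […] The analysis set was patients dosed with at least one drug-concentration sample.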

OC[C@H]1O[C@@H](c2ccc(F)c(Cc3cc4ccccc4s3)c2)[C@H](O)[C@@H](O)[C@@H]1O [ipragliflozin]
Glycoalbumin, AMD (95% CI) ([1]; 25 mg/day): −2.17% and −2.17 (−3.84, −0.51) %
Body weight, mean change from baseline ([1]; 25 mg/day): -0.83 ± 0.48 kg
Glycoalbumin, mean change from baseline ([1]; 25 mg/day): −2.67 ± 2.30%
Glycoalbumin, AMD (95% CI) ([1]; 50 mg/day): −2.03% and −2.03 (−3.58, −0.48) %
Body weight, mean change from baseline ([1]; 50 mg/day): -1.18 ± 1.06 kg
Glycoalbumin, mean change from baseline ([1]; 50 mg/day): −2.53 ± 1.52%
Body weight, mean change from baseline ([1]; 100 mg/day): -0.94 ± 0.89 kg
Glycoalbumin, mean change from baseline ([1]; 100 mg/day): −2.95 ± 2.24%
Blood ketone body in patient with AE blood ketone body increased ([2]; 25 mg group, day 15, 24 hours postdose): 991 µmol/L
Mean (SD) change in total serum ketones ([2]; 25 mg/day): 173.38 (267.48) μmol/L
Blood ketone body in patient with AE blood ketone body increased ([2]; 50 mg group, day 15, 24 hours postdose): 968 µmol/L
Mean (SD) change in total serum ketones ([2]; 50 mg/day): 357.07 (294.41) μmol/L
Blood ketone body in patient with AE blood ketone body increased ([2]; 100 mg group, day 2, predose): 1200 µmol/L
Blood ketone body in patient with AE blood ketone body increased ([2]; 100 mg group, day 15, 24 hours postdose): 1770 µmol/L
Mean (SD) change in total serum ketones ([2]; 100 mg/day): 233.18 (387.35) μmol/L
Hypoglycaemia, Asymptomatic ([3]; 25 mg/day (n = 10)): 10 (100.0) patients (%)
Hypoglycaemia, Asymptomatic, number of events ([3]; 25 mg/day (n = 10)): 44 events
Hypoglycaemia, Documented symptomatic ([3]; 25 mg/day (n = 10)): 8 (80.0) patients (%)
Hypoglycaemia, Documented symptomatic, number of events ([3]; 25 mg/day (n = 10)): 58 events
Hypoglycaemia, Drug‐related ([3]; 25 mg/day (n = 10)): 10 (100.0) patients (%)
Hypoglycaemia, Drug‐related, number of events ([3]; 25 mg/day (n = 10)): 83 events
Hypoglycaemia, Major ([3]; 25 mg/day (n = 10)): 0 patients (%)
Hypoglycaemia, Mild, number of events ([3]; 25 mg/day (n = 10)): 102 events
Hypoglycaemia, Moderate ([3]; 25 mg/day (n = 10)): 1 (10.0) patients (%)
Hypoglycaemia, Moderate, number of events ([3]; 25 mg/day (n = 10)): 1 events
Hypoglycaemia, Probable symptomatic ([3]; 25 mg/day (n = 10)): 0 patients (%)
Hypoglycaemia, Relative ([3]; 25 mg/day (n = 10)): 1 (10.0) patients (%)
Hypoglycaemia, Relative, number of events ([3]; 25 mg/day (n = 10)): 1 events
Hypoglycaemia, Serious ([3]; 25 mg/day (n = 10)): 0 patients (%)
Hypoglycaemia, Severe ([3]; 25 mg/day (n = 10)): 0 patients (%)
TEAE Beta 2 microglobulin increased ([3]; 25 mg/day (n = 10)): 1 (10.0) patients (%)
TEAE Blood bilirubin increased ([3]; 25 mg/day (n = 10)): 1 (10.0) patients (%)
TEAE Blood ketone body increased ([3]; 25 mg/day (n = 10)): 1 (10.0) patients (%)
TEAE Constipation ([3]; 25 mg/day (n = 10)): 0 patients (%)
TEAE Decreased appetite ([3]; 25 mg/day (n = 10)): 0 patients (%)
TEAE Gastroenteritis ([3]; 25 mg/day (n = 10)): 1 (10.0) patients (%)
TEAE Headache ([3]; 25 mg/day (n = 10)): 0 patients (%)
TEAE Hemorrhoidal hemorrhage ([3]; 25 mg/day (n = 10)): 0 patients (%)
TEAE Hyperglycaemia ([3]; 25 mg/day (n = 10)): 0 patients (%)
TEAE Hypoglycaemia ([3]; 25 mg/day (n = 10)): 10 (100.0) patients (%)
TEAE Hypoglycaemia, number of events ([3]; 25 mg/day (n = 10)): 103 events
TEAE Nasopharyngitis ([3]; 25 mg/day (n = 10)): 1 (10.0) patients (%)
TEAE Overall ([3]; 25 mg/day (n = 10)): 10 (100.0) patients (%)
TEAE Papule ([3]; 25 mg/day (n = 10)): 0 patients (%)
TEAE Pollakiuria ([3]; 25 mg/day (n = 10)): 0 patients (%)
TEAE Pyrexia ([3]; 25 mg/day (n = 10)): 0 patients (%)
TEAE Upper respiratory tract infection ([3]; 25 mg/day (n = 10)): 0 patients (%)
TEAE Urine ketone body present ([3]; 25 mg/day (n = 10)): 0 patients (%)
TEAE Vomiting ([3]; 25 mg/day (n = 10)): 0 patients (%)
Hypoglycaemia, Asymptomatic ([3]; 50 mg/day (n = 12)): 9 (75.0) patients (%)
Hypoglycaemia, Asymptomatic, number of events ([3]; 50 mg/day (n = 12)): 34 events
Hypoglycaemia, Documented symptomatic ([3]; 50 mg/day (n = 12)): 11 (91.7) patients (%)
Hypoglycaemia, Documented symptomatic, number of events ([3]; 50 mg/day (n = 12)): 96 events
Hypoglycaemia, Drug‐related ([3]; 50 mg/day (n = 12)): 12 (100.0) patients (%)
Hypoglycaemia, Drug‐related, number of events ([3]; 50 mg/day (n = 12)): 122 events
Hypoglycaemia, Major ([3]; 50 mg/day (n = 12)): 0 patients (%)
Hypoglycaemia, Mild, number of events ([3]; 50 mg/day (n = 12)): 141 events
Hypoglycaemia, Moderate ([3]; 50 mg/day (n = 12)): 1 (8.3) patients (%)
Hypoglycaemia, Moderate, number of events ([3]; 50 mg/day (n = 12)): 3 events
Hypoglycaemia, Probable symptomatic ([3]; 50 mg/day (n = 12)): 3 (25.0) patients (%)
Hypoglycaemia, Probable symptomatic, number of events ([3]; 50 mg/day (n = 12)): 3 events
Hypoglycaemia, Relative ([3]; 50 mg/day (n = 12)): 4 (33.3) patients (%)
Hypoglycaemia, Relative, number of events ([3]; 50 mg/day (n = 12)): 11 events
Hypoglycaemia, Serious ([3]; 50 mg/day (n = 12)): 0 patients (%)
Hypoglycaemia, Severe ([3]; 50 mg/day (n = 12)): 0 patients (%)
TEAE Beta 2 microglobulin increased ([3]; 50 mg/day (n = 12)): 0 patients (%)
TEAE Blood bilirubin increased ([3]; 50 mg/day (n = 12)): 0 patients (%)
TEAE Blood ketone body increased ([3]; 50 mg/day (n = 12)): 1 (8.3) patients (%)
TEAE Constipation ([3]; 50 mg/day (n = 12)): 1 (8.3) patients (%)
TEAE Decreased appetite ([3]; 50 mg/day (n = 12)): 1 (8.3) patients (%)
TEAE Gastroenteritis ([3]; 50 mg/day (n = 12)): 0 patients (%)
TEAE Headache ([3]; 50 mg/day (n = 12)): 0 patients (%)
TEAE Hemorrhoidal hemorrhage ([3]; 50 mg/day (n = 12)): 0 patients (%)
TEAE Hyperglycaemia ([3]; 50 mg/day (n = 12)): 1 (8.3) patients (%)
TEAE Hypoglycaemia ([3]; 50 mg/day (n = 12)): 12 (100.0) patients (%)
TEAE Hypoglycaemia, number of events ([3]; 50 mg/day (n = 12)): 144 events
TEAE Nasopharyngitis ([3]; 50 mg/day (n = 12)): 1 (8.3) patients (%)
TEAE Overall ([3]; 50 mg/day (n = 12)): 12 (100.0) patients (%)
TEAE Papule ([3]; 50 mg/day (n = 12)): 1 (8.3) patients (%)
TEAE Pollakiuria ([3]; 50 mg/day (n = 12)): 1 (8.3) patients (%)
TEAE Pyrexia ([3]; 50 mg/day (n = 12)): 1 (8.3) patients (%)
TEAE Upper respiratory tract infection ([3]; 50 mg/day (n = 12)): 0 patients (%)
TEAE Urine ketone body present ([3]; 50 mg/day (n = 12)): 1 (8.3) patients (%)
TEAE Vomiting ([3]; 50 mg/day (n = 12)): 1 (8.3) patients (%)
Hypoglycaemia, Asymptomatic ([3]; 100 mg/day (n = 10)): 9 (90.0) patients (%)
Hypoglycaemia, Asymptomatic, number of events ([3]; 100 mg/day (n = 10)): 60 events
Hypoglycaemia, Documented symptomatic ([3]; 100 mg/day (n = 10)): 7 (70.0) patients (%)
Hypoglycaemia, Documented symptomatic, number of events ([3]; 100 mg/day (n = 10)): 25 events
Hypoglycaemia, Drug‐related ([3]; 100 mg/day (n = 10)): 9 (90.0) patients (%)
Hypoglycaemia, Drug‐related, number of events ([3]; 100 mg/day (n = 10)): 77 events
Hypoglycaemia, Major ([3]; 100 mg/day (n = 10)): 0 patients (%)
Hypoglycaemia, Mild, number of events ([3]; 100 mg/day (n = 10)): 85 events
Hypoglycaemia, Moderate ([3]; 100 mg/day (n = 10)): 0 patients (%)
Hypoglycaemia, Probable symptomatic ([3]; 100 mg/day (n = 10)): 0 patients (%)
Hypoglycaemia, Relative ([3]; 100 mg/day (n = 10)): 0 patients (%)
Hypoglycaemia, Serious ([3]; 100 mg/day (n = 10)): 0 patients (%)
Hypoglycaemia, Severe ([3]; 100 mg/day (n = 10)): 0 patients (%)
TEAE Beta 2 microglobulin increased ([3]; 100 mg/day (n = 10)): 0 patients (%)
TEAE Blood bilirubin increased ([3]; 100 mg/day (n = 10)): 0 patients (%)
TEAE Blood ketone body increased ([3]; 100 mg/day (n = 10)): 2 (20.0) patients (%)
TEAE Constipation ([3]; 100 mg/day (n = 10)): 0 patients (%)
TEAE Decreased appetite ([3]; 100 mg/day (n = 10)): 0 patients (%)
TEAE Gastroenteritis ([3]; 100 mg/day (n = 10)): 0 patients (%)
TEAE Headache ([3]; 100 mg/day (n = 10)): 0 patients (%)
TEAE Hemorrhoidal hemorrhage ([3]; 100 mg/day (n = 10)): 0 patients (%)
TEAE Hyperglycaemia ([3]; 100 mg/day (n = 10)): 0 patients (%)
TEAE Hypoglycaemia ([3]; 100 mg/day (n = 10)): 9 (90.0) patients (%)
TEAE Hypoglycaemia, number of events ([3]; 100 mg/day (n = 10)): 85 events
TEAE Nasopharyngitis ([3]; 100 mg/day (n = 10)): 0 patients (%)
TEAE Overall ([3]; 100 mg/day (n = 10)): 9 (90.0) patients (%)
TEAE Papule ([3]; 100 mg/day (n = 10)): 0 patients (%)
TEAE Pollakiuria ([3]; 100 mg/day (n = 10)): 0 patients (%)
TEAE Pyrexia ([3]; 100 mg/day (n = 10)): 0 patients (%)
TEAE Upper respiratory tract infection ([3]; 100 mg/day (n = 10)): 1 (10.0) patients (%)
TEAE Urine ketone body present ([3]; 100 mg/day (n = 10)): 1 (10.0) patients (%)
TEAE Vomiting ([3]; 100 mg/day (n = 10)): 0 patients (%)
Deaths, serious TEAEs, TEAEs leading to discontinuation ([3]; 25, 50, 100 mg/day for 14 days): no deaths, other serious TEAEs, or TEAEs leading to discontinuation
Ketoacidosis ([3]; 25, 50, 100 mg/day for 14 days): no ketoacidosis was observed
Total daily insulin dose, % change from baseline (SD) ([4]; 25 mg/day): −14.77 ± 14.04%
Total daily insulin dose, % change from baseline (SD) ([4]; 50 mg/day): −18.40 ± 12.49%
Total daily insulin dose, % change from baseline (SD) ([4]; 100 mg/day): −19.25 ± 16.77%
AUC(0-t) ([5]; 25 mg/day, 25 mg/day): 2510 ± 495 ng·h/mL
AUC(0-t) ([5]; 50 mg/day, 50 mg/day): 5790 ± 1130 ng·h/mL
